TAG inh = reduces triacylglycerol accumulation in H9c2 cells | 0.66% of 230,000 active | Nile Red lipid (TAG) fluorescence; cells loaded with 200 µM oleic acid | inhibition, % at 12.5 µM | AID 651582;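 active means pattern-corrected inhibition of lipid staining of at least 50% with the nuclear-stain viability signal not falling by more than 50%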;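 further: 0% = DMSO wells and 100% = triacsin C control wells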
Vif imaging = HIV Vif inhibition; HEK293T cells, Vif self-association by quenched fluorescence, imaging, 24 h; inhibition, % at 7.49 µM; 0.35% of 340,000 active; in the data active means inhibition above about 50%, passing the limit was not always enough; inconclusive means no clear call, values can overlap the other calls; inactive means below about 31%
A1 inh = inhibitors of the anti-apoptotic protein A1, read as caspase activation; MEF A1-2A-BIM cells, Caspase-Glo 3/7 luminescence, 3 h; percent of clofoctol response, vehicle zero; caspase activation, % (concentration not given with the values); 0.066% of 330,000 active;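 active means over half of replicate activation scores above 10%, or exactly half above 10 with the replicate mean above 10; inconclusive means replicate mean below 10 yet half the replicates above 10; inactive means over half of replicates below 10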
SR-BI DiI-HDL act = activators of SR-BI mediated HDL lipid uptake | CHO ldlA[mSR-BI] cells, DiI-HDL uptake fluorescence, 3 h; 100 = double the neutral-control signal | activation, % at 12.5 µM | 0.096% of 320,000 active | AID 504775;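 active means mean replicate activation of at least 60% and every replicate at or above 60%; inconclusive means mean or all-replicate condition met, but not both; inactive means mean below 60% and not all replicates reaching 60%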;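 further: 0% = median plate neutral-control signal and 100% = twice that signal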
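Material – SR-BI-overexpressing, LDLR-lacking CHO cells · Medium – BSA-supplemented, HEPES-buffered Ham's F12, pH 7.4 · Doses – single concentration · Times – compound with DiI-HDL co-incubation, 3 h at 37 °C · Measured by – bottom-read fluorescence, 550/595 nm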
SR-BI HDL uptake = blocks mouse SR-BI lipid uptake from DiI-HDL; 0.96% of 320,000 active; inhibition, % at 12.5 µM; ldlA[mSR-BI] CHO cells, DiI-HDL uptake fluorescence, 3 h; Q61009;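 active means mean replicate inhibition of at least 70% and a set share of replicates each scoring 70 or more; inconclusive means meets just one of the two criteria; inactive means fails both criteria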;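 further: 0% = median of neutral control wells and 100% = median of positive control wells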
Target sequence (Q61009 whole entry, looked up): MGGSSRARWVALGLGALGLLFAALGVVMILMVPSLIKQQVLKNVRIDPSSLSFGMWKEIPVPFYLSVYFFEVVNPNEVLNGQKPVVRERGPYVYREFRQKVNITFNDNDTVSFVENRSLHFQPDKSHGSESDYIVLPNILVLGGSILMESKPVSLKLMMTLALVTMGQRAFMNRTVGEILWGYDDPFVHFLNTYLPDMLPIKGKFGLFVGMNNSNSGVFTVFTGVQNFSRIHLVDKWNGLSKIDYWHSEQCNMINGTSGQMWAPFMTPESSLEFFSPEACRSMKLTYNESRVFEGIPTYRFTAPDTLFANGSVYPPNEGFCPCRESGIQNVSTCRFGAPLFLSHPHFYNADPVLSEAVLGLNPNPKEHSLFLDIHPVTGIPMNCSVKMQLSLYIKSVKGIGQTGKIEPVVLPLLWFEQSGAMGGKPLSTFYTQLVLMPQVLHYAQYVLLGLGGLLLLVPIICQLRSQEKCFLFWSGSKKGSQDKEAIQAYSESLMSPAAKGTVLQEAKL
* marks the source's active call; other numbers are inactive results; i = inactive; ? = inconclusive; . = no result given. A selection: hits, their analogues and other compounds. The true share with any hit is near 1.6%.

SMILES | TAG inh | Vif imaging | A1 inh | SR-BI DiI-HDL act | SR-BI HDL uptake
CCOc1nc(Nc2ccc(F)cc2)nc(N2CCN(c3ccc(OC)cc3)CC2)n1 | -20 | -12 | 2 | -55 | 55
Cn1c(=O)c([N+](=O)[O-])c(-n2cnc3ccccc32)c2ccccc21 | -2 | -11 | 1 | -15 | 15
Nc1[nH]n2c(=O)cc(-c3ccccc3)nc2c1N=Nc1ccc(S(N)(=O)=O)cc1 | . | 1 | -1 | -2 | 2
CCSc1ccccc1C(=O)Nc1ccc([N+](=O)[O-])cc1OC | 19 | . | 0 | -84 | 84*
COc1c(C=O)c2c(c(OC)c1OC)-c1ccc(OC)c(=O)cc1C(NC(C)=O)CC2 (configuration not stated) | 42 | 90* | . | -4 | 4
Cc1ccc(NC(=O)c2ccc(NCc3ccco3)c([N+](=O)[O-])c2)cc1Cl | . | 82* | 31* | -36 | 36
O=C1C(NS(=O)(=O)c2cccs2)=C(N2CCN(c3cccc(Cl)c3)CC2)C(=O)c2ccccc21 | 50* | -5 | 0 | -81 | 81*
CCOC(=O)c1ccc(Nc2ncnc3c2cnn3C)cc1 | . | 2 | 0 | -36 | 36
O=[N+]([O-])c1ccc(COc2ccccc2CN2CCCCC2)cc1 | 2 | 1 | . | 13 | -13
CC(=NNC(=O)c1cc(C)oc1C)c1ccc(Br)s1 | 1 | 52* | 0 | 3 | -3
COc1cc2sc3cc(NCC[C@@H]4CCCN4C)ccc3c(=O)c2cc1OC | 45 | 4 | 0 | -63 | 63
COc1ccc(CCN2CC(C(=O)N3CCC(O)(c4ccccc4)CC3)CCC2=O)cc1 (configuration not stated) | -7 | -1 | 1 | 3 | -3
COc1ccc(-c2cc(C(=O)N3CCCCCC3)c3ccccc3n2)cc1OC | -4 | -2 | . | . | .
CN(CC(=O)O/N=C(\N)c1ccc([N+](=O)[O-])cc1)S(=O)(=O)c1ccc2ccccc2c1 | . | 59* | 0 | 19 | -19
COc1ccc(C(=O)NCc2oc(-c3ccccc3)cc2C(=O)O)cc1 | . | 61* | 1 | 20 | -20
COc1ccc(CNC(=O)CN2C(=O)NC(Cc3ccccc3)(c3ccccc3)C2=O)cc1OC (configuration not stated) | 39 | 9 | . | -14 | 14
O=C1OC(c2ccccc2)(c2ccc3cc(O)ccc3c2)c2ccccc21 (configuration not stated) | -1 | 3 | . | -16 | 16
COc1ccc2sc(N(CCCN(C)C)C(=O)c3ccc(S(=O)(=O)N4CCc5ccccc5C4)cc3)nc2c1 | 44 | -14 | 28* | 8 | -8
O=C(COC(=O)c1nc(Cl)ccc1Cl)NC(=O)c1ccccc1 | -2 | 0 | 1 | 12 | -12
Cc1sc(NC(=O)/C=C/c2ccc(C(C)C)cc2)c(C#N)c1C | . | -1 | -1 | -78 | 78*
COc1ccc(-n2nc3c(N4CCC(C(=O)NCCc5ccccc5C)CC4)nnc(C)c3c2C)cc1 | . | -21 | -1 | -53 | 53
COc1cccc(NC(=O)CCC2CCN(C(=O)c3cncs3)CC2)c1 | -3 | -4 | -1 | 26 | -26
O=C(N/N=C/c1cc(Br)ccc1O)c1cccc(N2CCCC2=O)c1 | 28 | 2 | 0 | -106 | 106*
Cc1cc(C(=O)N2CCN(c3ccc([N+](=O)[O-])cc3)CC2)co1 | -9 | 86* | 1 | -12 | 12
CC(=O)Nc1nc(-c2ccc([N+](=O)[O-])cc2)cs1 | 17 | 0 | 0 | 1 | -1
SMILES | TAG inh | Vif imaging | A1 inh | SR-BI DiI-HDL act | SR-BI HDL uptake
O=C(CCl)N=c1sccn1Cc1ccccc1Cl | 76* | 1 | 4 | 11 | -11
Cc1ccc(C(C(=O)NC(C)(C)C)N(Cc2cccs2)C(=O)c2csnn2)cc1 (configuration not stated) | 16 | -9 | 0 | 19 | -19
CCOc1ccc(/C=C/C(=O)OCC(=O)NCCc2ccc(OCC)c(OCC)c2)cc1OC | 33 | 2 | -1 | -73 | 73*
COc1ccc(C)cc1NCc1cc(=O)oc2cc(-c3ccccc3)c(O)cc12 | 8 | -6 | -3 | -25 | 25
O=C(c1cc(-c2ccccc2O)on1)N1CCCCCC1 | . | 74* | -1 | . | .
COc1ccc(NC(=O)C(CC(C)C)NC(=O)C2CCCCC2)c(OC)c1 (configuration not stated) | 16 | -13 | ? | -82 | 82*
CC(=O)c1cccc(NC(=S)NC(=O)c2ccccc2)c1 | . | -3 | 1 | 2 | -2
CCOc1ccccc1C=NNc1ccc([N+](=O)[O-])cn1 | 7 | 19 | . | -13 | 13
C/C(=N/NC(=O)c1ccncc1)c1cc2ccc(O)cc2oc1=O | . | -2 | -2 | 22 | -22
NC(=O)C1CCN(C(=O)/C(=C/c2ccccc2)NC(=O)c2ccccc2)CC1 | . | -3 | 0 | 19 | -19
COC(=O)c1cc(NC(=S)Nc2cc(Cl)cc(Cl)c2)cc(C(=O)OC)c1 | -29 | 0 | 0 | -86 | 86*
Cc1ccc(S(=O)(=O)CC(=O)Nc2cccc(C)n2)cc1 | . | -10 | 0 | . | .
CCOC(=O)c1ccc(-c2ccc3ncnc(NCc4csc(C)n4)c3c2)o1 | -3 | 8 | . | . | .
CC(C)(C)NC(=O)C1Cc2ccccc2CN1 (configuration not stated) | -7 | 9 | 0 | 13 | -13
Cc1ccc(O)c(N=CC2=C(O)c3ccccc3C2=O)c1 | -29 | . | -3 | -118 | 118*
CSc1ncccc1C(=O)Nc1ncc(C)s1 | . | -4 | -1 | -11 | 11
CCCC(=O)Nc1ccc(C(=O)Nc2ccc([N+](=O)[O-])cc2OC)cc1 | 3 | -6 | 1 | -77 | 77*
COc1ccc(/C=C/C(=O)NCC(=O)N/N=C/c2cc(Br)ccc2OCc2ccccc2)cc1 | -10 | -5 | 1 | -79 | 79*
CC(NC(=O)COc1ccccc1)C(=O)NCc1ccccc1Cl (configuration not stated) | 11 | -3 | 0 | 7 | -7
N#CC1(NC(=O)CSc2nnc(-c3ccccc3F)o2)CCCCC1 | 2 | . | 0 | 6 | -6
CCCn1c(=O)c(C(=O)Nc2ncccc2O)c(O)c2ccccc21 | . | 58* | 1 | 3 | -3
Cc1ccc(NC(=S)Nc2cccc3cnccc23)cc1C | 36 | -9 | 0 | -75 | 75*
COc1ccc(NC(=O)c2cc(-c3cc(OC)c(OC)c(OC)c3)nc3ccccc23)cc1OC | . | -12 | 2 | -85 | 85*
CC1(C)CC(NS(=O)(=O)c2ccc(S(N)(=O)=O)cc2)CC(C)(C)N1 | . | -5 | 1 | 37 | -37
CCOC(=O)Nc1ccc2c(c1)ncn2C1CCCCC1 | . | 82* | 0 | 4 | -4

Source: PubChem BioAssay (several laboratories)
